Compound activity (PubChem)
SIAE primary = inhibitors of human sialic acid acetylesterase SIAE; SIAE FP-Rh probe binding, fluorescence polarization; inhibition, % at 9.66 µM; actives 0.69% (n = 370,000); AID 1053197;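 active = inhibition above a cutoff: mean of compounds within the control limits plus 3 SD of those, cut at about 17% in these data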
ABHD4 inh = inhibits mouse alpha/beta hydrolase domain 4 | Q8VD66 | purified mABHD4, FP-Rh probe fluorescence polarization | inhibition, % at 8.92 µM | actives 0.54% (n = 370,000) | AID 720543;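 active = inhibition exceeding the mean over every tested compound plus 3 SD, cut at about 30% in these data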
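Assay system: mouse ABHD4 enzyme, wild type / Also added: fluorescent activity-based probe FP-Rh / Doses: single nominal dose of 8.92 µM, 0.89% DMSO final / Timing: 45 min compound pre-incubation plus 60 min probe step, 25 °C / Signal: FP readout, ex 525 nm / em 598 nm / Control set: S159A mutant/DMSO as 100%, compound-well median as 0%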
JMJD2C inh = blocks human GASC-1 demethylase activity. Q9H3R0. GST-JMJD2C(1-420) H3K9me3 demethylation, DELFIA europium. inhibition, % at 2.35 µM. actives 0.069% (n = 330,000);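 active = more than half of a compound's replicate wells show inhibition beyond 50%, single wells judged on their own value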;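 also: signal counts dimethyl H3K9 product captured on neutravidin plate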
Target sequence (Q9H3R0 1-420 limits assumed): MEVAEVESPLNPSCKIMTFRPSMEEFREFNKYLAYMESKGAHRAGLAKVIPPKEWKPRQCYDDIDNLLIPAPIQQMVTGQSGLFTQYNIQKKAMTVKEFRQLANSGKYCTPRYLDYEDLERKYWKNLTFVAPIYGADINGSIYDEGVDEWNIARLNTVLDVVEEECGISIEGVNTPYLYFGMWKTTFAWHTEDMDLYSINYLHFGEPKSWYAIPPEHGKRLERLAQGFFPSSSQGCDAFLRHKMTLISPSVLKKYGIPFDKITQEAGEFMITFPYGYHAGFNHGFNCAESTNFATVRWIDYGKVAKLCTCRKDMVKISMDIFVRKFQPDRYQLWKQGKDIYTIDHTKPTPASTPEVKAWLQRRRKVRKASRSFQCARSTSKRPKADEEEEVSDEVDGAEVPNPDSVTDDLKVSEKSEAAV
HTRA1 inh = blocks human HTRA1 serine peptidase; AID 504803; inhibition, % at 5.96 µM; actives 0.5% (n = 340,000); Q92743; recombinant HTRA1, FP-rhodamine activity-based probe, fluorescence polarization; in the data active = inhibition above about 36%
PRMT1 FP inh = inhibitors of human PRMT1 | Q99873 | recombinant PRMT1, activity-based probe fluorescence polarization | inhibition, % at 2.79 µM | actives 1.3% (n = 370,000);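 active = inhibition above about 21% made by adding two undisclosed values, limit read from the data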
SIAE confirm = confirmation of human SIAE inhibitors; shares compounds with SIAE primary; SIAE FP-Rh activity-based probe, fluorescence polarization; inhibition, % at 9.66 µM; actives 13% (n = 2,300);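 active = mean inhibition of the replicates above the hit cutoff set in the primary screen, cut at about 17% in these data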;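 also: inhibitors lower polarization as more probe stays unbound to SIAE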
A number is an active result. Hits are enriched below; roughly 2.4% of the tested compounds scored in any of these assays.

How did O=[N+]([O-])c1ccc(N/N=C/c2cccc(O)c2)cc1 do in these assays?
SIAE primary: 20; ABHD4 inh: inactive; JMJD2C inh: inactive; HTRA1 inh: inactive; PRMT1 FP inh: inactive; SIAE confirm: inactive

How did CC1=C(C(=O)N(C(C)C)C(C)C)CC(CC(=O)NCc2cccs2)C(=O)N1Cc1ccc(C(C)(C)C)cc1 (stereo unspecified) do in these assays?
SIAE primary: inactive; ABHD4 inh: inactive; PRMT1 FP inh: inactive

What do the screens show for `CCOCCOC(=O)COc1ccc2c(=O)c(Oc3ccc(OC)cc3)coc2c1`?
SIAE primary: inactive; ABHD4 inh: inactive; JMJD2C inh: inactive; HTRA1 inh: inactive; PRMT1 FP inh: inactive

How did O=C(CSc1ccc(Cl)cc1)NC1=NN(c2ccccc2)C(=O)C1 do in these assays?
SIAE primary: 25; ABHD4 inh: inactive; JMJD2C inh: inactive; HTRA1 inh: inactive; PRMT1 FP inh: inactive; SIAE confirm: inactive

What do the screens show for `COc1ccccc1CCC(=O)OCC(=O)N1c2ccccc2NC(=O)C1(C)C`?
SIAE primary: 21; ABHD4 inh: inactive; JMJD2C inh: inactive; HTRA1 inh: inactive; PRMT1 FP inh: inactive; SIAE confirm: inactive

How did CC(C)(C)c1ccc(C(=O)Nc2cc(Cl)c(F)cc2C(=O)O)cc1 do in these assays?
SIAE primary: inactive; ABHD4 inh: inactive; PRMT1 FP inh: inactive

How did CCN(CC)C(=O)N1c2ccccc2Sc2ccccc21 do in these assays?
SIAE primary: 18; ABHD4 inh: inactive; JMJD2C inh: inactive; HTRA1 inh: inactive; PRMT1 FP inh: inactive; SIAE confirm: inactive

Results for COc1ccccc1C1CC(c2ccco2)=NN1c1ccccc1 (stereo unspecified) ?
SIAE primary: 17.2; ABHD4 inh: inactive; JMJD2C inh: inactive; HTRA1 inh: inactive; PRMT1 FP inh: inactive; SIAE confirm: inactive

Results for CCn1cnc2cc(NCc3cccs3)ccc21 ?
SIAE primary: 20.9; ABHD4 inh: inactive; JMJD2C inh: inactive; HTRA1 inh: inactive; PRMT1 FP inh: inactive; SIAE confirm: inactive

Results for CCc1ccccc1NCC(=O)Nc1ccc(Cl)c(C(F)(F)F)c1 ?
SIAE primary: 27; ABHD4 inh: inactive; JMJD2C inh: inactive; HTRA1 inh: inactive; PRMT1 FP inh: inactive; SIAE confirm: inactive

Results for Cc1ccc(Nc2c(-c3ccccc3)nc3cnccn23)cc1 ?
SIAE primary: inactive; ABHD4 inh: inactive; JMJD2C inh: inactive; HTRA1 inh: inactive; PRMT1 FP inh: inactive

Results for COC(=O)c1c(C)[nH]c(O)c1C=Nc1ccc(C(C)C)cc1 ?
SIAE primary: inactive; ABHD4 inh: inactive; JMJD2C inh: inactive; HTRA1 inh: inactive; PRMT1 FP inh: inactive

What do the screens show for `N#CC(=C1C=C(Br)C(=NO)C=C1Cl)c1ccc(Cl)cc1`?
SIAE primary: 33; ABHD4 inh: inactive; HTRA1 inh: inactive; PRMT1 FP inh: inactive; SIAE confirm: 50

Results for NC(=O)c1nsc(C(=O)N(Cc2ccccc2Cl)C(C(=O)NCC2CCCO2)c2ccc(O)cc2)c1N (stereo unspecified) ?
SIAE primary: 20; ABHD4 inh: inactive; JMJD2C inh: inactive; HTRA1 inh: inactive; PRMT1 FP inh: inactive; SIAE confirm: inactive

What do the screens show for `O=C(Nc1nc(-c2cccnc2)cs1)c1cccc([N+](=O)[O-])c1`?
SIAE primary: inactive; ABHD4 inh: inactive; JMJD2C inh: inactive; HTRA1 inh: inactive; PRMT1 FP inh: inactive

What do the screens show for `COc1ccccc1NC(=O)Nc1nc(C(N)Cc2ccc(C(F)(F)F)cc2)cs1` (stereo unspecified)?
SIAE primary: inactive; ABHD4 inh: inactive; PRMT1 FP inh: inactive

Results for N#CC(=C1C=CC(=NO)C(Cl)=C1)c1ccccc1 ?
SIAE primary: inactive; ABHD4 inh: inactive; PRMT1 FP inh: inactive

How did COC(=O)C1=C(C(C)=O)C(c2ccc(C(=O)OC)cc2)n2nnnc2N1 (stereo unspecified) do in these assays?
SIAE primary: 23; ABHD4 inh: inactive; JMJD2C inh: inactive; HTRA1 inh: inactive; PRMT1 FP inh: inactive; SIAE confirm: inactive

What do the screens show for `O=C(Cn1ccc(NC(=O)OCc2ccccc2)nc1=O)NCC1CCCO1` (stereo unspecified)?
SIAE primary: 18.2; ABHD4 inh: inactive; JMJD2C inh: inactive; HTRA1 inh: inactive; PRMT1 FP inh: inactive; SIAE confirm: inactive

What do the screens show for `O=C1CSC(=S)N1/N=C/c1c(F)cccc1F`?
SIAE primary: inactive; ABHD4 inh: inactive; JMJD2C inh: inactive; HTRA1 inh: inactive; PRMT1 FP inh: inactive

What do the screens show for `COc1ccc(C(=O)NN=C2CCCC2)cc1`?
SIAE primary: 19.8; ABHD4 inh: inactive; JMJD2C inh: inactive; HTRA1 inh: inactive; PRMT1 FP inh: inactive; SIAE confirm: inactive

What do the screens show for `O=C(O)c1ccc(-n2cccc2/C=C2/NC(=O)N(c3ccccc3)C2=O)cc1`?
SIAE primary: inactive; ABHD4 inh: inactive; JMJD2C inh: inactive; HTRA1 inh: inactive; PRMT1 FP inh: inactive

How did O=[N+]([O-])c1cccc(-n2cc3ccc([N+](=O)[O-])cc3n2)c1 do in these assays?
SIAE primary: inactive; ABHD4 inh: inactive; JMJD2C inh: inactive; HTRA1 inh: inactive; PRMT1 FP inh: inactive

Results for Cc1[nH]c2ccccc2c1/C=N/Nc1nc2ccccc2[nH]1 ?
SIAE primary: 32.3; ABHD4 inh: inactive; JMJD2C inh: inconclusive; PRMT1 FP inh: inactive; SIAE confirm: 36.8

How did CCOc1ccc(N(C(C)C(=O)N2CCCCCC2)S(C)(=O)=O)cc1 (stereo unspecified) do in these assays?
SIAE primary: 18; ABHD4 inh: inactive; JMJD2C inh: inactive; HTRA1 inh: inactive; PRMT1 FP inh: inactive; SIAE confirm: inactive

How did COc1ccc(C(=O)NC(=S)Nc2cccc3cc(O)ccc23)cc1OC do in these assays?
SIAE primary: 28; ABHD4 inh: inactive; JMJD2C inh: inactive; HTRA1 inh: inactive; PRMT1 FP inh: inactive; SIAE confirm: inactive

How did C(=N/n1c2ccccc2c2ccccc21)/c1ccco1 do in these assays?
SIAE primary: inactive; ABHD4 inh: inactive; JMJD2C inh: inactive; HTRA1 inh: inactive; PRMT1 FP inh: inactive

Results for CN1CCN(C(=O)c2cc3sccc3n2CC(=O)c2ccccc2)CC1 ?
SIAE primary: inactive; ABHD4 inh: inactive; JMJD2C inh: inactive; HTRA1 inh: inactive; PRMT1 FP inh: inactive

How did COc1cc(OC)c(NC(=O)N2CCOCC2)cc1Cl do in these assays?
SIAE primary: 25.2; ABHD4 inh: inactive; JMJD2C inh: inactive; HTRA1 inh: inactive; PRMT1 FP inh: inactive; SIAE confirm: inactive

How did c1ccc2c(c1)c1c(c3ccccc32)CN2CCCC2C1 (stereo unspecified) do in these assays?
SIAE primary: inactive; ABHD4 inh: inactive; HTRA1 inh: inactive; PRMT1 FP inh: inactive

What do the screens show for `COc1c(/C=N/Nc2nc(N3CCCCC3)nc(N3CCCCC3)n2)cccc1[N+](=O)[O-]`?
SIAE primary: inactive; ABHD4 inh: inactive; JMJD2C inh: inactive; HTRA1 inh: inactive; PRMT1 FP inh: inactive

How did CCNC(=S)NNC(=O)c1ccc(OC)cc1 do in these assays?
SIAE primary: 17.4; ABHD4 inh: inactive; JMJD2C inh: inactive; HTRA1 inh: inactive; PRMT1 FP inh: inactive; SIAE confirm: inactive
